Source: PubChem
An excerpt weighted towards active compounds, which were near 1.3% of everything screened.
MT1-MMP act inh – inhibitors of human MT1-MMP activation. P50281. GFP/RFP ratio change, % at 20 µM. actives 0.061% (n = 360,000). HT1080 RFP-PRO-GFP cells, GFP/RFP ratio fluorescence, overnight; percent of plate control window, DMSO zero. AID 651647;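 active = GFP/RFP ratio change of at least 30% with cell ATP level not reduced by more than half and red fluorescence within 50% of control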
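Assay system: HT1080 RFP-PRO-GFP cells. Benchmarks: DMSO vehicle wells and RFP-L50D-GFP reporter cell wells. Times: overnight cell settling, then overnight compound exposure, 37 °C, 5% CO2. Compound: 20 µM single dose, 1% DMSO. Read-out basis: GFP/RFP fluorescence ratio.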
FAS TE block – FAS thioesterase (human) inhibition; recombinant FAS-TE, OMFH fluorogenic substrate, fluorescence endpoint; AID 602261; actives 0.67% (n = 360,000); inhibition, % at 15 µM;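 active = compounds whose normalised, plate-corrected inhibition of enzyme fluorescence in the single-dose primary screen is 50% or more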;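 note: 0% = DMSO with enzyme and 100% = substrate without enzyme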
SKN-1 block – C. elegans SKN-1 inhibition. inhibition, % at 21.8 µM. C. elegans VP596 Pgst-4::GFP/RFP ratio, acrylamide-induced, 24 h. actives 0.49% (n = 360,000);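 active = interference check ratio from 0.5 to 1.5 plus GFP to RFP signal ratio inhibition reaching or exceeding a fixed threshold, cut at about 30% in these data, passing the limit was not always enough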
DAGLB inhibitor – diacylglycerol lipase beta (human) inhibition; Q8NCG7; HEK293T DAGLB membrane lysate, EnzChek fluorogenic substrate; inhibition, % at 5.17 µM; actives 0.059% (n = 340,000); AID 504411; in the data active = inhibition above about 34%;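 note: 0% = enzyme with vehicle and 100% = wells lacking enzyme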
Target sequence (Q8NCG7 whole entry, looked up): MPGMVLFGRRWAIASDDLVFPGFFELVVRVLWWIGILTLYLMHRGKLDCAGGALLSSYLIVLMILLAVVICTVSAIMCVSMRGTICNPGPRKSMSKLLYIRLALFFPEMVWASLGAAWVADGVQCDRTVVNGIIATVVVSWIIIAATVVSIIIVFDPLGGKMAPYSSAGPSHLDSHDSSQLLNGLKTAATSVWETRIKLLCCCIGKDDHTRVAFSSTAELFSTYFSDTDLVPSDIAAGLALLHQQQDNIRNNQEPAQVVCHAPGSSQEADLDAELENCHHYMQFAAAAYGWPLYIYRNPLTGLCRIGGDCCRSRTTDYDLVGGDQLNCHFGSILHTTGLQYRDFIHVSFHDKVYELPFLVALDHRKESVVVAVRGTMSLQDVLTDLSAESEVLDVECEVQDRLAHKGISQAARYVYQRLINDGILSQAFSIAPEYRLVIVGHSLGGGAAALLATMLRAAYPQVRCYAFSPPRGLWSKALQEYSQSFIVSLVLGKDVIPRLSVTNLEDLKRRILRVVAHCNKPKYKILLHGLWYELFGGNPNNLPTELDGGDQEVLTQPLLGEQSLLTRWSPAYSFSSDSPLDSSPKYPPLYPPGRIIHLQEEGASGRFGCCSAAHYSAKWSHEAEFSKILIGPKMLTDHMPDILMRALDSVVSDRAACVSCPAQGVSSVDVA
iPSC survival up – increases survival of single human iPS cells | hiPSC single-cell survival, ATPlite luminescence; 100% = ROCK inhibitor wells, 0% = DMSO | survival enhancement, % at 20 µM | actives 0.044% (n = 360,000) | AID 602274; in the data active = survival enhancement above about 18%;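 note: cells exposed to compounds for 16 hours before the ATP read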
The depositor's hits bear a star; . = not tested or not shown.

SMILES	MT1-MMP act inh	FAS TE block	SKN-1 block	DAGLB inhibitor	iPSC survival up
Cc1cc(N(C)C)ccc1N=Nc1ccc2ncccc2c1	11.7	15.7	69.3*	33.6	-0.8
O=C(Nc1nc(-c2ccc(Cl)s2)cs1)c1cccs1	-41.0	34.1	48.2*	-11.8	0.0
CCc1nc2oc3ccccc3c(=O)c2c(=O)n1-c1ccccc1	4.5	-6.9	30.2*	-0.4	-1.3
COc1ccc(N=Nc2ccc3ccccc3c2)c(O)c1	7.3	30.3	32.6*	3.7	-0.5
C[C@@H]1CN([C@H](C)CO)C(=O)c2cccc(NC(=O)Nc3ccc(F)cc3)c2O[C@H]1CN(C)C(=O)Nc1ccc(C(F)(F)F)cc1	2.2	37.0	-0.3	0.7	-2.3
CCCCCCC1CC(=CN(C)C)C(=O)O1 (centres undefined)	-5.4	-4.4	-2.4	-3.1	-2.7
Cc1ccc(OCC(=O)Sc2ccc(C)cc2)cc1	-11.7	30.8	56.4*	-13.8	0.4
Cc1ccn2c(C(C)O)nnc2c1 (centres undefined)	2.0	-5.8	5.0	-4.1	-0.5
COc1ccc(N=Nc2cc(C)c(O)c(CN3CCCCC3)c2)cc1	15.5	9.1	49.8*	3.2	-0.1
O=C(CN(Cc1ccco1)C(=O)CNS(=O)(=O)c1ccc(Cl)cc1)NCC1CCCO1 (centres undefined)	8.1	-3.4	-10.1	-0.1	1.3
Cc1ccc([N+](=O)[O-])cc1N=Nc1c(-c2ccc([N+](=O)[O-])cc2)[nH]n(C(N)=S)c1=O	-10.7	30.5	-5.9	7.3	0.2
c1ccc2c(Nc3nc4c(s3)CCCC4)cccc2c1	4.2	5.7	45.4*	1.3	-2.0
CCNC(=O)C1(C)CCN(C(=O)c2ccc(-c3ccccc3)cc2)C1 (centres undefined)	7.2	-5.3	-2.2	.	0.6
O=S1(=O)N[C@H](Cc2ccccc2)COc2cc(N3CC[C@H](O)C3)ccc21	1.4	-5.7	7.4	.	1.3
O=C1/C(=C/c2cccs2)SC(=S)N1CC(=O)N1CCCCC1CCO (centres undefined)	2.3	-15.9	43.7*	0.9	-0.5
Cc1nn(-c2ccccc2)c(N)c1N=Nc1cccnc1	0.2	-5.3	8.8	0.4	-1.0
Cc1ccc(OCCN2CCN(c3nc(NCc4ccco4)c4ccccc4n3)CC2)cc1	4.9	21.7	2.0	-1.2	23.9*
Brc1ccc(-n2cnc(-c3ccccc3)c2)cc1	1.6	15.8	39.8*	-5.0	-0.2
Cc1noc(C)c1C(=O)N1CCCC(C)(C(=O)NS(=O)(=O)C2CC2)C1 (centres undefined)	-3.6	-7.7	12.0	.	0.6
CC1=C(C(=O)N(C(C)C)C(C)C)CC(CC(=O)NCc2cccs2)C(=O)N1CCC1=CCCCC1 (centres undefined)	0.1	-2.8	4.4	.	-0.2
CCCCNc1nc2c(S(=O)(=O)c3ccccc3)nnn2c2ccccc12	-0.3	-2.0	-2.1	1.0	-1.7
COc1ccc(OC)c(NC(=O)Nc2nnc(COCCO)s2)c1	-0.9	-8.2	15.0	.	0.0
O=C1c2ccccc2C(=O)c2c1ccc(C(=O)N1CCCCC1)c2NCCO	23.2	20.6	40.4*	0.6	-2.7
C[C@H](CO)N1C[C@H](C)[C@@H](CN(C)C(=O)Nc2ccc(C(F)(F)F)cc2)Oc2c(NC(=O)Nc3ccc4c(c3)OCO4)cccc2C1=O	7.6	75.4*	1.0	-0.5	-3.7
O=C(O)CSc1c(-c2ccccc2)c2cc(Cl)ccc2[nH]c1=O	1.3	-10.4	-2.7	5.5	-0.3
SMILES	MT1-MMP act inh	FAS TE block	SKN-1 block	DAGLB inhibitor	iPSC survival up
O=C(C=Cc1cccs1)c1ccc(Cl)s1	1.1	-0.4	41.4*	-5.4	-3.4
COc1ccc(/C=C(\C#N)C(=O)NCC2CCCO2)cc1OC (centres undefined)	2.3	-6.8	36.1*	-0.9	3.6
CCOCCCNC(=O)C(c1ccc(Cl)cc1)N1CCC2(CC1)OCCO2 (centres undefined)	-3.5	-6.0	37.0*	-7.3	-0.6
COc1ccc(CCNC(=O)Nc2ccc3nc([C@@H]4O[C@H](CO)[C@@H](O)[C@H](O)[C@H]4O)[nH]c3c2)cc1Br	7.6	-6.5	9.1	.	-2.3
Cc1nc2ccccc2n1Cc1ccccc1Br	-0.4	-3.6	3.0	-1.4	-0.5
C/C(=N/OCc1ccc(Br)cc1)c1ccccn1	0.3	16.0	53.7*	-10.7	-2.7
O=C(Nc1ccccc1F)C1CCCC1	3.8	-7.6	41.3*	-0.2	-0.8
COc1cc(-c2nnc(COC(=O)C3c4ccccc4Oc4ccccc43)o2)cc(OC)c1OC	0.4	10.1	-0.8	-0.4	8.9
O=[N+]([O-])c1cc2c(cc1Br)-c1ccccc1C2	2.3	34.6	52.5*	-7.5	-3.1
CC(C)(C)n1ncc2c(=O)n(Cc3cccc(Cn4cnc5c(cnn5C(C)(C)C)c4=O)c3F)cnc21	-0.6	55.4*	10.7	1.4	-2.5
COc1ccc2oc(=O)c(/C(N)=N/NC(=O)c3ccncc3)cc2c1	-2.8	-10.3	38.1*	0.2	-0.7
Nc1nnc(SCC(=O)N2CCN(c3ccccc3)CC2)n1-c1ccccc1	-0.5	-4.6	2.2	-5.3	1.0
CC(C)Oc1ccc(CN2CCC2(C)C(=O)Nc2ccc(Cl)c(Cl)c2)cc1 (centres undefined)	-0.8	30.8	15.9	.	-1.6
CCN(CC)S(=O)(=O)c1ccc2c(c1)nc(SC(C)C(N)=O)n2-c1ccc(OC)cc1 (centres undefined)	0.4	-2.1	28.7*	-0.7	-2.6
CCN(CC)C(=O)c1sc(NC(=O)Cc2ccc(OC)cc2)c(C#N)c1C	-0.9	-4.4	45.5*	-1.4	10.6
COC(=O)C[C@@H]1CC[C@H](NC(=O)c2cnccn2)[C@@H](CO)O1	3.5	.	-2.0	.	.
N#Cc1cccc(C=C(C(=O)c2ccccc2)c2ccccc2)c1	1.0	32.7	3.1	.	-1.4
CS(=O)(=O)c1ccc(S(=O)(=O)N2CCN(C(=O)C(O)c3ccccc3)CC2)cc1 (centres undefined)	1.7	.	0.7	.	.
O=C(Nc1ccc2oc(-c3ccccc3)nc2c1)c1cccnc1	3.3	1.7	38.8*	-2.4	-1.3
Fc1ccc(Cn2nnc(-c3ccc(CN4CCOCC4)cc3)n2)cc1	-0.5	12.2	36.4*	-4.3	0.2
Nc1ccn([C@@H]2O[C@H](C(=O)N[C@H]3c4ccccc4C[C@H]3O)[C@@H](O)[C@H]2O)c(=O)n1	2.7	-9.2	-0.7	.	-2.6
CN(C)c1ccc(N=Nc2ccccc2C(=O)OCC(=O)NC2CCCC2)cc1	2.6	20.4	24.1	33.1	-0.2
Cc1ccc2c(COC(=O)C3=COCCO3)cc(=O)oc2c1	3.6	-4.2	10.6	2.3	22.6*
CC(=O)Nc1cc(-c2ccccc2CN(C)C)cn2c(-c3ccc(F)c(Cl)c3)cnc12	-7.2	8.6	4.8	.	-1.0
O=C(c1cc(-c2ccccc2)on1)N1CCc2ccccc2C1	1.6	31.8	37.5*	-9.5	0.9
Nc1nnc(SCC(=O)N2CCN(c3cccc(Cl)c3)CC2)n1-c1ccccc1	7.1	-9.8	38.4*	-0.2	8.5
COc1ccc(S(=O)(=O)N2CCOCC2)cc1OC	-0.6	-11.2	4.8	0.0	0.5
